Rows were chosen to be rich in hits. Some 3% of all compounds tested hit in one or more screens of this group.
NPY-Y2 PAM-ag: NPY-Y2 potentiators or agonists, primary screen, cell-based; Neuropeptide Y receptor type 2 (Homo sapiens), P49146; cells expressing NPY-Y2, potentiator/agonist read-out; activation, % at 3.6 µM; 0.45% of 220,000 active; AID 1359, 2008; in the data active means activation above about 27%;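 further: cells stimulated with NPY near EC25 plus isoproterenol at EC100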
Target sequence (P49146 whole entry, looked up): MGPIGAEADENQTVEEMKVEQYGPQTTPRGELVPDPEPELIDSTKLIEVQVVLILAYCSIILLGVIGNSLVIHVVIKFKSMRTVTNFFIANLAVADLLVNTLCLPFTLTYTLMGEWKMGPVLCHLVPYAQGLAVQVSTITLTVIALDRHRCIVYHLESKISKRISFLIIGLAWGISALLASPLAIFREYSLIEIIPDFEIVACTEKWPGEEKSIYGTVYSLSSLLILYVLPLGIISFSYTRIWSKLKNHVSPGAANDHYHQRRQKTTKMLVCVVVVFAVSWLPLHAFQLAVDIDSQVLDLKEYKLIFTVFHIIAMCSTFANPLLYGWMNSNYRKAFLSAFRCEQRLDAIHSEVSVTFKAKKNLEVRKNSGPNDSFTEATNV
NPY-Y2 antag: NPY-Y2 receptor antagonists, primary screen, cell-based. 0.99% of 140,000 active. Neuropeptide Y receptor type 2 (Homo sapiens), P49146. inhibition, % at 2.7 µM. NPY-Y2 expressing cells, antagonist mode; in the data active means inhibition above about 17%
NPY Y1 blocker: NPY-Y1 receptor antagonists, primary screen, cell-based; inhibition, % at 3.6 µM; 1% of 200,000 active; Neuropeptide Y receptor type 1 (Homo sapiens), P25929; HEK293-CNG Y1 cells, membrane potential fluorescence; NPY at EC95, then isoproterenol;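 active means inhibition above the campaign mean inhibition of all tested compounds plus 3 SD, cut at about 20% in these data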
Target sequence (P25929 whole entry, looked up): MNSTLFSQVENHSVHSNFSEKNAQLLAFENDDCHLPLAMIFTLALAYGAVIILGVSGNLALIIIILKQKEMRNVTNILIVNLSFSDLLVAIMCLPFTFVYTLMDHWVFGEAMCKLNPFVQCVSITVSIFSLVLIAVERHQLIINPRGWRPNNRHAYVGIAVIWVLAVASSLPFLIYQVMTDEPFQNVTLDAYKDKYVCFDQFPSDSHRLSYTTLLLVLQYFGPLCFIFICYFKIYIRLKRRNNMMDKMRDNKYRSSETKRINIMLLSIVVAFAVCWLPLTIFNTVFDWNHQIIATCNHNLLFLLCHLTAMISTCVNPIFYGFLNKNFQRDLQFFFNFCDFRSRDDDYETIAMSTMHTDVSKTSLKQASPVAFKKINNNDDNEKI
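Assay system: HEK293 cells with Y1 receptor plus CNG channel | Probe or stimulus: NPY (25 nM), isoproterenol (1 µM), Ro 20-1724 (25 µM) | Timing: Compound incubation 1 h at room temperature, readout 45 min post-stimulation | Measured by: Membrane-potential fluorescent dye readout | Benchmarks: High control isoproterenol alone, low control NPY with isoproterenol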
NPY-Y1 PAM-ag: NPY-Y1 receptor potentiators or agonists, primary screen, cell-based; NPY-Y1 expressing cells, potentiator/agonist activation; activation, % at 3.6 µM; 0.37% of 220,000 active; AID 1304, 2008; in the data active means activation above about 33%, passing the limit was not always enough;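 further: cells stimulated with NPY at EC10 then isoproterenol at EC100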
Hsp70 activator: Hsp70 transcriptional activators, primary screen, cell-based, HeLa, Hsp70 promoter luciferase, luminescence, 10 µM. HeLa Hsp70 promoter luciferase reporter; scaled: vehicle 0, proteasome-inhibitor control 100%. activation, % at 10 µM. 0.04% of 200,000 active. AID 1203, 2008;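 active means activation above the mean across all tested compounds plus 3 SD, cutoff set per campaign, cut at about 5.5% in these data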
Wee1 stabilizer: Wee1 degradation inhibitors, primary screen, cell-based, HeLa, Wee1K328M-luciferase, luminescence | reporter increase, % at 5 µM | HeLa Luc-Wee1K328M stability; 100% = proteasome inhibitor MG132 effect | Wee1-like protein kinase (Homo sapiens), P30291 | 1.2% of 220,000 active;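 active means activation above the mean of all tested compounds plus 3 SD, set per screening run, cut at about 8.8% in these data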;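 further: cells exposed to compound for 20 h before luminescence read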
NPY-Y2 pot conf: NPY-Y2 potentiators or agonists, confirmation, cell-based; AID 1539, 2009; cell-based NPY-Y2 potentiator/agonist assay; 20% of 450 active; activation, % at 3.6 µM; shares compounds with NPY-Y2 PAM-ag; in the data active means activation above about 33%
NPY-Y1 potentiator: NPY-Y1 potentiators or agonists, counter-screen for NPY-Y2 potentiator project, cell-based, fluorescence; shares compounds with NPY-Y2 PAM-ag; AID 1651, 2009; 20% of 450 active; activation, % at 3.6 µM; Y1 HEK293-CNG cells, membrane potential fluorescence; in the data active means activation above about 45%;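 further: cells stimulated with submaximal NPY then isoproterenol with phosphodiesterase inhibitor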
NPY-Y1 ag 2: NPY-Y1 direct agonists, selectivity assay for NPY-Y2 potentiator project, cell-based, fluorescence | shares compounds with NPY-Y2 PAM-ag | HEK293 Y1-CNGC, membrane potential fluorescence, agonism | activation, % at 3.6 µM | 37% of 450 active;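 active means activation above the mean of DMSO-only control wells plus 3 SD, cut at about 18% in these data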;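 further: cells stimulated with 1 µM isoproterenol plus the PDE inhibitor Ro 20-1724; Y1 agonists lower the membrane potential dye signal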
CNGC inhibitor: CNGC cAMP sensor activity inhibitors, counter-screen for NPY-Y2 potentiator project, cell-based, HEK293-CNG parental, membrane potential fluorescence. isoproterenol cAMP. inhibition, % at 3.6 µM. AID 1703, 2009. shares compounds with NPY-Y2 PAM-ag. 32% of 450 active;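 active means inhibition above the control-well mean plus 3 SD of those wells, cut at about 22% in these data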
NPY-Y2 ag 2: NPY-Y2 direct agonists, counter-screen for NPY-Y2 potentiator project, cell-based, fluorescence. shares compounds with NPY-Y2 PAM-ag. HEK293 Y2/CNGC cells, membrane potential fluorescence, agonist mode. activation, % at 3.6 µM. 56% of 450 active. AID 1710, 2009;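 active means activation above the mean of solvent-only control wells plus 3 SD, cut at about 10% in these data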;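 further: cells stimulated by isoproterenol with no NPY added so direct agonism is tested; agonism lowers probe fluorescence through less cAMP and CNG channel opening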
Of the large screens only hits and unclear results are named; the others gave an inactive call (follow-up assays come after a bar, where shown).

O=C1C(Cl)=C(Nc2ccc(O)cc2)C(=O)c2ccccc21	NPY-Y2 PAM-ag 36.5 (no result: NPY-Y2 antag, NPY Y1 blocker, Hsp70 activator) | NPY-Y2 pot conf inactive | NPY-Y1 potentiator inactive | NPY-Y1 ag 2 inactive | CNGC inhibitor 29.4 | NPY-Y2 ag 2 32.6
Nc1cc(-c2ccc(Br)cc2)nn1Cc1ccccc1	NPY-Y2 PAM-ag 36.1 (no result: NPY-Y2 antag) | NPY-Y2 pot conf inactive | NPY-Y1 potentiator inactive | NPY-Y1 ag 2 inactive | CNGC inhibitor inactive | NPY-Y2 ag 2 27.5
Cc1cc(C)nc(Oc2ccc(Br)cc2)n1	NPY-Y2 PAM-ag 91.1 (no result: NPY-Y2 antag, NPY Y1 blocker, Hsp70 activator) | NPY-Y2 pot conf inactive | NPY-Y1 potentiator inactive | NPY-Y1 ag 2 inactive | CNGC inhibitor inactive | NPY-Y2 ag 2 inactive
O=C1CC(c2ccccc2F)C2=C(COC2=O)N1 (stereo not given)	none (no result: NPY-Y2 antag)
OC1(c2ccc(F)cc2)CSC(=Nc2cccnc2)N1Cc1ccco1 (stereo not given)	NPY-Y2 PAM-ag 33.5 (no result: NPY-Y2 antag) | NPY-Y2 pot conf inactive | NPY-Y1 potentiator inactive | NPY-Y1 ag 2 inactive | CNGC inhibitor inactive | NPY-Y2 ag 2 inactive
CCN(CC)c1ccc(NC(=O)/C=C\c2ccccc2Cl)cc1	NPY-Y2 PAM-ag 30.6 | NPY-Y2 pot conf inactive | NPY-Y1 potentiator inactive | NPY-Y1 ag 2 24.7 | CNGC inhibitor 27.0 | NPY-Y2 ag 2 26.7
COC(=O)C(NC(C)=O)(Nc1ccc(C)cn1)C(F)(F)F (stereo not given)	none (no result: NPY-Y2 antag, NPY Y1 blocker, Hsp70 activator)
Nc1nnc(CC(=O)Nc2ccccc2)s1	NPY-Y2 PAM-ag 47.1 (no result: NPY-Y2 antag, NPY Y1 blocker, Hsp70 activator) | NPY-Y2 pot conf inactive | NPY-Y1 potentiator inactive | NPY-Y1 ag 2 inactive | CNGC inhibitor inactive | NPY-Y2 ag 2 inactive
C/C(=N/NC(=O)CNc1ccc(Cl)cc1C)c1ccc(C)cc1	none (no result: NPY-Y2 antag)
CCCCCn1c(SCCc2ccccc2)nc2c1c(=O)[nH]c(=O)n2C	none
CC(=O)Nc1ccc(S(=O)(=O)NCCSCc2c(Cl)cccc2Cl)cc1	NPY-Y2 PAM-ag 35.6 | NPY-Y2 pot conf inactive | NPY-Y1 potentiator inactive | NPY-Y1 ag 2 inactive | CNGC inhibitor inactive | NPY-Y2 ag 2 inactive
COc1ccc(OCc2n(CC(=O)OC3CC(C)CCC3C(C)C)c3ccccc3[n+]2C)cc1 (stereo not given)	none (no result: NPY-Y2 antag, NPY Y1 blocker, Hsp70 activator)
O=S(=O)(NCc1cccs1)c1cccc2cccnc12	none
O=C(Nc1ccc(Cl)cc1)N1CCCN(c2ccc(C(F)(F)F)cc2[N+](=O)[O-])CC1	NPY-Y2 PAM-ag 47.6 (no result: NPY-Y2 antag, NPY Y1 blocker, Hsp70 activator) | NPY-Y2 pot conf 46.7 | NPY-Y1 potentiator 75.9 | NPY-Y1 ag 2 77.7 | CNGC inhibitor 59.9 | NPY-Y2 ag 2 58.5
Cc1ccc([N+](=O)[O-])cc1N(CC(=O)Nc1ccc(S(=O)(=O)Nc2cccc(C(F)(F)F)c2)cc1)S(C)(=O)=O	NPY-Y2 PAM-ag 44.6 | NPY-Y2 pot conf 43.3 | NPY-Y1 potentiator 63.7 | NPY-Y1 ag 2 57.8 | CNGC inhibitor 50.6 | NPY-Y2 ag 2 53.2
O=C(Nc1ccccc1N1CCOCC1)c1ccc2nc[nH]c2c1	NPY-Y2 PAM-ag 41.3 (no result: NPY-Y2 antag) | NPY-Y2 pot conf inactive | NPY-Y1 potentiator inactive | NPY-Y1 ag 2 inactive | CNGC inhibitor inactive | NPY-Y2 ag 2 inactive
CC(C)C[C@H](NC(=O)c1nc[nH]c1C(=O)NC1CCN(C(=O)OC(C)(C)C)CC1)C(=O)OCc1ccccc1	NPY-Y2 PAM-ag 44.3 (no result: NPY-Y2 antag) | NPY-Y2 pot conf inactive | NPY-Y1 potentiator 46.2 | NPY-Y1 ag 2 19.6 | CNGC inhibitor 22.2 | NPY-Y2 ag 2 20.8
O=C(Cn1cnc([N+](=O)[O-])c1)Nc1cc(Oc2ccc(Cl)cc2Cl)cc([N+](=O)[O-])c1	NPY-Y2 PAM-ag 34.3 | NPY-Y2 pot conf 35.2 | NPY-Y1 potentiator inactive | NPY-Y1 ag 2 30.6 | CNGC inhibitor 40.2 | NPY-Y2 ag 2 51.5
S=C(Nc1ccc(Nc2ccccc2)cc1)Nc1ccccn1	NPY-Y2 PAM-ag 33.1 (no result: NPY-Y2 antag) | NPY-Y2 pot conf inactive | NPY-Y1 potentiator inactive | NPY-Y1 ag 2 inactive | CNGC inhibitor inactive | NPY-Y2 ag 2 13.6
CC(=O)c1ccc(NC(=O)C2CCCN(C(=O)c3ccc(Cl)cc3)C2)cc1 (stereo not given)	NPY-Y2 PAM-ag 28.2 (no result: NPY-Y2 antag) | NPY-Y2 pot conf inactive | NPY-Y1 potentiator inactive | NPY-Y1 ag 2 29.0 | CNGC inhibitor 30.1 | NPY-Y2 ag 2 30.1
Cc1cc(C)cc(N(C(=O)c2cccs2)C2C=CS(=O)(=O)C2)c1 (stereo not given)	none (no result: NPY-Y2 antag)
CC1=NC(=O)C(N=Nc2ccccc2C(=O)O)N1c1ccccc1 (stereo not given)	NPY-Y2 PAM-ag 29.9 (no result: NPY-Y2 antag) | NPY-Y2 pot conf inactive | NPY-Y1 potentiator inactive | NPY-Y1 ag 2 inactive | CNGC inhibitor inactive | NPY-Y2 ag 2 14.5
CC(=O)CC(=O)Nc1ccc(Nc2ccccc2)cc1	none
COc1ccc(-c2csc(NC(=O)c3ccccc3NS(=O)(=O)c3ccc(C)cc3)n2)cc1	NPY-Y2 PAM-ag 64.9 | NPY-Y2 pot conf inactive | NPY-Y1 potentiator inactive | NPY-Y1 ag 2 inactive | CNGC inhibitor inactive | NPY-Y2 ag 2 24.8
CC(C)C(c1nnnn1C1CCCCC1)N1CCc2ccccc21 (stereo not given)	NPY-Y2 PAM-ag 59.4 | NPY-Y2 pot conf inactive | NPY-Y1 potentiator inactive | NPY-Y1 ag 2 inactive | CNGC inhibitor inactive | NPY-Y2 ag 2 inactive
O=[N+]([O-])c1cc(C(F)(F)F)ccc1NCCNC(=S)Nc1ccc(Cl)cc1	NPY-Y2 PAM-ag 36.1 | NPY-Y2 pot conf 35.5 | NPY-Y1 potentiator inactive | NPY-Y1 ag 2 38.9 | CNGC inhibitor 23.0 | NPY-Y2 ag 2 45.5
C/C(=N\OCC(=O)NC(C)C)c1cccs1	none (no result: NPY-Y2 antag)
COc1ccc(-c2cc(C(=O)OCC(=O)Nc3ccc4c(c3)OCO4)c3ccccc3n2)cc1	none
